# Hits are enriched below; roughly 1.6% of the tested compounds scored in any of these assays.
# Apaf-1 inh – blocks human Apaf-1 apoptosome activity; O14727; reconstituted apoptosome caspase-3 activity, DEVD-Rh110 fluorescence; inhibition, % at 20 µM; 0.71% of 330,000 active; active = inhibition of at least 40% at 20 µM
#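 Material: biochemical Apaf-1 apoptosome reconstitution. Medium: Hepes buffer, pH 7.5. Also added: cytochrome c activation, bis-DEVD rhodamine 110 substrate. Timing: 30 min compound preincubation, 50 min activation, room temperature. Measured by: rhodamine 110 fluorescence at Ex 480/Em 540 nm.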
# RAD52 anneal inh – inhibitors of human RAD52 DNA annealing. P43351. recombinant RAD52 DNA annealing, FRET fluorescence. inhibition, % at 18.7 µM. 0.46% of 360,000 active. AID 651710;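 active = every replicate showing at least 50% inhibition; inconclusive = mean inhibition at least 50% but not in every replicate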
# Target sequence (P43351 whole entry, looked up): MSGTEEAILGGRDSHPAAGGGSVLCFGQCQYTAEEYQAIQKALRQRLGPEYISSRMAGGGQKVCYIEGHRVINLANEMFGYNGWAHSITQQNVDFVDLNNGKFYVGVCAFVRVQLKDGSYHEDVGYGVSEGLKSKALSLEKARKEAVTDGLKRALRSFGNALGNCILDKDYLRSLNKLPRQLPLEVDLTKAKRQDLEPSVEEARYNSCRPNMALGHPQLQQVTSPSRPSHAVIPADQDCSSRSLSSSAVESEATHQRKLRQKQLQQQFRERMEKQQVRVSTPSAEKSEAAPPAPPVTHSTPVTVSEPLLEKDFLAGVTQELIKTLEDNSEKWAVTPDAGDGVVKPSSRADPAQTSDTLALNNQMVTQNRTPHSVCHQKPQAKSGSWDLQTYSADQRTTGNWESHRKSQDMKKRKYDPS
# RAD54 inh – RAD54 (human) branch migration inhibition; Q92698; RAD54 Holliday junction branch migration, FAM/BHQ fluorescence; inhibition, % at 10.4 µM; 0.14% of 360,000 active;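 active = mean normalized replicate activity at least 40 and at least half of replicates scoring 40 or more; inconclusive = only one of the two criteria met; inactive = mean below 40 and under half of replicates reaching 40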;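 also: inhibitors cause a drop in the FAM fluorescence signal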
# DNA FID counter – fluorescent intercalator displacement, NS3 helicase counter-screen | 0.17% of 290,000 active | inhibition, % at 7.9 µM | DNA fluorescent intercalator displacement, fluorescence; in the data active = inhibition above about 37%;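 also: higher means more ethidium bromide displaced from hairpin DNA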
# UBC13 inh – inhibitors of human UBC13 polyubiquitin chain formation; TR-FRET; inhibition, % at 20 µM; P61088; 0.47% of 330,000 active; in the data active = inhibition above about 45%, passing the limit was not always enough; inconclusive = no clear call, values can overlap the other calls
# Target sequence (P61088 whole entry, looked up): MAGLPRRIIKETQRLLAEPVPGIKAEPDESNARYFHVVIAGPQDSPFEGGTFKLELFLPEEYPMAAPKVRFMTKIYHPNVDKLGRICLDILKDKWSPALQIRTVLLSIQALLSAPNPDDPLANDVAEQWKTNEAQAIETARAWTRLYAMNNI
# Neddyl block – cullin neddylation inhibition; P61081+Q13564; TR-FRET cullin neddylation, biochemical; calls only at 25 µM; 0.58% of 360,000 active; AID 651699; in the data active = inhibition above about 36%
# Numbers stand for hits; - = inactive; ? = inconclusive; . = no result given; + = active, no number; ! = a repeat was not active.
SMILES,Apaf-1 inh,RAD52 anneal inh,RAD54 inh,DNA FID counter,UBC13 inh,Neddyl block
CCNC(=O)C[C@@H]1C=C[C@@H](NS(=O)(=O)c2ccc(F)cc2)[C@H](CO)O1,.,-,-,.,.,.
COc1ccc(-c2ccc(C3[C@H]4CNC[C@@H]3N4C(=O)Nc3ccc(C(F)(F)F)cc3)cc2)cc1 (stereo not given in full),.,66!,.,.,.,.
CN(C)CCC=C1c2ccccc2C=Cc2ccccc21,-,-,-,.,-,-
Cc1ccc(S(=O)(=O)N(C)C[C@@H]2OCCCC[C@@H](C)Oc3ccc(NC(=O)NC(C)C)cc3C(=O)N([C@H](C)CO)C[C@H]2C)cc1,.,-,-,.,.,.
O=[N+]([O-])c1ccc2[nH]cc(S(=O)(=O)N3CCN(c4cccc(Cl)c4)CC3)c2c1,-,-,-,38.5,-,-
COc1cccc2c1C(=O)c1c(O)c3c(c(O)c1C2=O)C[C@@](O)(C(=O)CO)C[C@@H]3O[C@H]1C[C@H](N)[C@@H](O)[C@H](C)O1,56,.,-,.,-,-
CCCC#Cc1cnc2c(c1)C(=O)N([C@@H](C)CO)C[C@H](C)[C@@H](CN(C)C(=O)NC1CCCC1)O2,.,-,-,.,.,.
CN(CC(=O)Nc1ccc(F)c(F)c1F)C1CCCCC1,-,.,-,-,-,-
CCCCCCCc1ccc(C2NC(=S)NC3=C2C(=O)c2ccccc23)cc1 (stereo not given),44,.,.,-,-,.
CN(C)c1cc(NC(=O)CN2CCCC2)c2ccccc2n1,-,-,78,55,-,-
COc1ccc(CN(C)C[C@@H]2OCCCC[C@H](C)Oc3ccc(NS(=O)(=O)c4ccc(Cl)cc4)cc3C(=O)N([C@H](C)CO)C[C@@H]2C)cc1,.,55,-,.,.,.
Cc1ccccc1-c1cnc2c(c1)C(=O)N([C@@H](C)CO)C[C@@H](C)[C@@H](CN(C)C(=O)c1ccncc1)O2,.,-,-,.,.,.
C[C@H]1CN([C@@H](C)CO)C(=O)c2cc(NS(=O)(=O)c3cn(C)cn3)ccc2O[C@H]1CN(C)Cc1ccc(C(F)(F)F)cc1,.,-,-,.,.,.
COc1ccc(NC(=O)N(C)C[C@H]2OCCCC[C@@H](C)Oc3ccc(NS(=O)(=O)c4ccccc4)cc3C(=O)N([C@H](C)CO)C[C@@H]2C)cc1,.,99,-,.,.,.
C[C@@H]1CN([C@H](C)CO)S(=O)(=O)c2ccc(-c3cccnc3)cc2O[C@@H]1CN(C)C(=O)CN(C)C,.,-,-,.,.,.
C=CCOc1ccc(CN(C)CC(=O)Nc2ccc3c(c2)CCC3)cc1,-,-,.,37,-,-
Oc1ccc(C[C@@H]2CNCCN2CC2CCCCC2)cc1,-,-,-,.,-,-
O=C(C1=C[C@@H](c2ccc(C(F)(F)F)cc2)C[C@@H](OCc2ccc(CO)cc2)O1)N1CCCC1,.,-,.,.,.,.
CCC[n+]1c2ccccc2cc2ccccc21,-,-,-,38,-,-
C/C=C1\COC(C(=O)NCc2ccccc2)(C(F)(F)F)C=C1C=C1CCCCC1 (stereo not given),-,-,-,.,-,-
COc1cccc2c1C(=O)c1c(O)c3c(c(O)c1C2=O)C[C@@](O)(C(C)=O)C[C@@H]3O[C@H]1C[C@H](N)[C@H](O)[C@H](C)O1,.,-,-,-,.,-
CCOC(=O)c1cc(NC(=O)CNCC(c2ccccc2)N(C)C)cc(C(=O)OCC)c1 (stereo not given),-,-,-,38,-,-
CCn1cc(C(=O)NCCC(C)C)c(=O)c2cc(F)c(N3CCN(C)CC3)cc21,-,-,-,-,-,+
Cc1ccccc1CSc1nc2n(n1)C(c1cccs1)C1=C(CCCC1=O)N2 (stereo not given),-,.,.,-,-,+
CC(C)(C)OC(=O)n1cccc1/C=C1\c2ccccc2C(=O)N1c1ccccc1,.,.,-,.,.,+
SMILES,Apaf-1 inh,RAD52 anneal inh,RAD54 inh,DNA FID counter,UBC13 inh,Neddyl block
CC1(OC(=O)c2cccs2)C(=O)C=C2C=C3CCCN3C=C2C1=O (stereo not given),62,.,-,.,-,-
COc1cc(/C=N/N=C(N)N)ccc1OCc1ccccc1Cl,-,-,.,-,54.5,-
CCCOc1ccc(N)cc1N,91,.,-,-,-,-
O=C(Nc1ccc(C(F)(F)F)cc1)N[C@@H]1C=C[C@H](CC(=O)N2CCCCC2)O[C@H]1CO,.,-,-,.,.,.
CC(=O)N[C@@H]1CC[C@@H](CCNC(=O)C2CCC2)O[C@@H]1CO,.,-,-,.,.,.
COc1ccc(CN(C)C[C@@H]2OCCCC[C@H](C)Oc3ccc(NS(=O)(=O)c4ccc(C)cc4)cc3C(=O)N([C@H](C)CO)C[C@@H]2C)cc1,.,-,-,.,.,.
CNC[C@H]1Oc2ccc(NC(=O)Nc3ccc(OC)cc3)cc2C(=O)N([C@@H](C)CO)C[C@H]1C,45,-,-,.,48,.
COC(=O)C(CC#Cc1ccc2c(c1)[C@]1(C(=O)N2)[C@H](c2ccc(OCCO)cc2)N2[C@H](c3ccccc3)[C@H](c3ccccc3)OC(=O)[C@H]2[C@@H]1C(=O)N1CCCCCCC1)C(=O)OC,.,-,-,.,.,.
OCc1cc(C(O)CNCCCCCCOCCCCc2ccccc2)ccc1O (stereo not given),42!,-,-,-,-,-
COc1ccc(C(C(=O)NC2CCCC2)N(C(=O)c2snc(C(N)=O)c2N)c2ccccc2OC)cc1OC (stereo not given),-,-,-,-,-,+
Cc1cc(C)cc(OCC(=O)NNC(=O)c2cc(C)[nH]n2)c1,-,.,-,-,-,-
C#CCOCCOCCOCCNc1nc(N2CCN(C(=O)[C@H]([C@@H](C)CC)n3cc([C@@H](N)CO)nn3)CC2)nc(N2CCN(C(=O)[C@H](Cc3ccc(O)cc3)n3cc([C@@H](N)C(C)CC)nn3)CC2)n1 (stereo not given in full),-,.,-,-,-,-
O=C1NC2=C(CCc3ccccc32)C(c2ccc(Br)cc2)N1 (stereo not given),69,.,-,-,-,-
COc1ccccc1CN1CCC(CNS(=O)(=O)c2cc(-c3onc(C)c3C)ccc2OC)CC1,-,-,-,44.5,-,-
CNc1nc(Oc2cccc(F)c2)c2sccc2n1,.,-,-,.,.,-
CCCN1CCc2c(sc(NC(=O)c3ccc(S(=O)(=O)N(C)c4ccccc4)cc3)c2C(=O)NC)C1,-,-,-,44,-,-
NC(CCCCc1ccccc1)c1cccc2ccccc12 (stereo not given),-,.,.,.,54.0,.
O=C(Nc1ccc(C(F)(F)F)cc1)N1C[C@@H]2N[C@H](C1)C2c1ccc(-c2cccc(F)c2)cc1 (stereo not given in full),.,62,.,.,.,.
CCOC(=O)CSc1nc2ccccc2c(=O)n1C,-,.,-,-,-,-
O=C(c1cccs1)[C@@H]1[C@@H]2C(=O)N(Cc3ccc4c(c3)OCO4)C(=O)[C@@H]2C2c3ccccc3C=CN21 (stereo not given in full),81.9,.,.,-,-,.
Nc1cc(N2CCOCC2)c(Cl)cc1[N+](=O)[O-],-,-,.,-,-,-
O=P(O)(O)c1cc(-c2ccccc2)oc1-c1ccccc1,-,-,.,-,-,+
O=C(Nc1ccc2c(c1)OCO2)[C@@H]1[C@@H]2C(=O)N(C3CCCCC3)C(=O)[C@@H]2C2c3ccccc3C=CN21 (stereo not given in full),42.5,.,.,-,-,.
C/C=C/c1ccc([C@@H]2[C@@H](CN(C(=O)COC)C(C)C)N(C(C)=O)[C@H]2CO)cc1,.,-,-,.,.,.
C[C@@H]1CN([C@H](C)CO)C(=O)Cc2cc(NC(=O)C3CC3)ccc2O[C@H]1CN(C)CC1CC1,.,-,-,.,.,.
Nc1cc(N)c(OCC(F)(F)F)cc1OCC(F)(F)F,84,.,-,-,-,-

# Source: PubChem BioAssay (several laboratories)
